The values that follow come from ChEMBL document CHEMBL4152350, “A new multifunctional hydroxytyrosol-clofibrate with hypolipidemic, antioxidant, and hepatoprotective effects” (Bioorg Med Chem Lett, 2018).

The nature of data set [1]: Antioxidant activity assessed as DPPH radical scavenging activity after 30 mins. Format: functional. (In general: Loss of DPPH colour is used to gauge radical scavenging.)
Data set [2] has as its system Mus musculus. Put plainly: Hypolipidemic activity in Triton WR 1339-induced acute hyperlipidemic ICR mouse model assessed as decrease in plasma triglyceride levels at 240 umol/kg, ig for one week followed by Triton WR 1339 challenge on day 6 measured after 24 hrs. Set-up: scale not given: the % may be the effect or the level left. It is filed as functional. A digest of the protocol: (§1)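 Acute hyperlipidemia was induced with Triton WR 1339 in mice given 240 µmol/kg intragastrically for 7 days. Plasma TG and TC are expressed as percent reduction, and plasma MDA in nmol/mL. Data are mean ± SEM, n=8, compared against the blank and model groups.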

Data set [3] has as its system Mus musculus. Briefly: Antioxidant activity in ICR mouse assessed as hepatic GSH to GSSG ratio at 240 umol/kg/day administered po for 2 months (reference value: 16.4 +/- 2.34). Format: functional. In outline: (§2)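 Male ICR mice (20.0 ± 2.0 g) received 240 µmol/kg/day; normal controls got an equal volume of vehicle. Commercial kits measured serum SOD, CAT and MDA and hepatic GSH and GSSG, with the GSH/GSSG ratio calculated. Groups were compared with normal and CF groups.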

Data set [4] has as its system Mus musculus. Put plainly: Hepatoprotective activity in ICR mouse assessed as liver weight at 240 umol/kg/day administered po for 2 months (reference value: 1.49 +/- 0.42 g). It is filed as functional.
The test system of data set [5] is Mus musculus. Briefly: Hepatoprotective activity in ICR mouse assessed as serum TBIL levels at 240 umol/kg/day administered po for 2 months (reference value: 0.63 +/- 0.09 microM). Format: functional.
For data set [6], the system named is Mus musculus. Put plainly: Antioxidant activity in ICR mouse assessed as serum SOD levels at 240 umol/kg/day administered po for 2 months (reference value: 337.64 +/- 4.82 U/ml). It is filed as functional. In outline: as §2
Data set [7] deals with Mus musculus. Put plainly: Hepatoprotective activity in ICR mouse assessed as liver coefficient at 240 umol/kg/day administered po for 2 months (reference value: 40.50 +/- 0.71 mg/g). It is filed as functional.
In data set [8] the test system is Mus musculus. Briefly: Hepatoprotective activity in ICR mouse assessed as serum APK levels per 100 ml at 240 umol/kg/day administered po for 2 months (reference value: 20.02 +/- 0.61 U). Format: functional.
The test system of data set [9] is Mus musculus. Put plainly: Antioxidant activity in ICR mouse assessed as hepatic GSH levels at 240 umol/kg/day administered po for 2 months (reference value: 43.38 +/- 4.59 microM). Format: functional. A digest of the protocol:
as §2

Data set [10] concerns Mus musculus. Briefly: Hepatoprotective activity in ICR mouse assessed as centrilobular hypertrophy at 240 umol/kg/day administered po for 2 months by histopathological analysis. It is filed as functional, organism-based. A digest of the protocol:
(§3)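 Liver slices from male ICR mice (20.0 ± 2.0 g) were examined histopathologically after 240 µmol/kg/day dosing; normal controls received the same volume of vehicle.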

Data set [11] is described as follows: Antioxidant activity assessed as hydroxyl radical scavenging activity after 60 mins. Format: functional.
Data set [12] relates to Mus musculus. Briefly: Toxicity in ICR mouse assessed as body weight at 240 umol/kg/day administered po for 2 months (reference value: 36.8 +/- 0.70 g). Format: organism-based. The settings on record: in vivo.
In data set [13] the test system is Mus musculus. Briefly: Antioxidant activity in ICR mouse assessed as serum CAT levels at 240 umol/kg/day administered po for 2 months (reference value: 2.83 +/- 0.22 U/ml). It is filed as functional. A digest of the protocol:
as §2

Data set [14] relates to Mus musculus. Put plainly: Hepatoprotective activity in ICR mouse assessed as serum AST levels at 240 umol/kg/day administered po for 2 months (reference value: 107.25 +/- 2.77 U/L). Format: functional.
The subject of data set [15] is Mus musculus. Briefly: Hepatoprotective activity in ICR mouse assessed as hypertrophy at 240 umol/kg/day administered po for 2 months by histopathological analysis. Format: functional, organism-based. In outline: as §3
Data set [16] deals with Mus musculus. Briefly: Antioxidant activity in ICR mouse assessed as hepatic GSSG levels at 240 umol/kg/day administered po for 2 months (reference value: 2.91 +/- 0.31 microM). It is filed as functional. In outline: as §2
The test system of data set [17] is Mus musculus. Put plainly: Hypolipidemic activity in Triton WR 1339-induced acute hyperlipidemic ICR mouse model assessed as decrease in total cholesterol levels in plasma at 240 umol/kg, ig for one week followed by Triton WR 1339 challenge on day 6 measured after 24 hrs. It is filed as functional. Details: scale not given: the % may be the effect or the level left. A digest of the protocol:
as §1

Data set [18] concerns Mus musculus. Briefly: Hepatoprotective activity in ICR mouse assessed as midzonal mitosis at 240 umol/kg/day administered po for 2 months by histopathological analysis. Format: functional, organism-based. In outline: as §3
Data set [19] relates to Mus musculus. Briefly: Hypolipidemic activity in Triton WR 1339-induced acute hyperlipidemic ICR mouse model assessed as decrease in malonaldehyde levels in plasma at 240 umol/kg, ig for one week followed by Triton WR 1339 challenge on day 6 measured after 24 hrs. Format: functional. Set-up: scale not given: the % may be the effect or the level left. In outline:
as §1

In data set [20] the test system is Mus musculus. Put plainly: Hepatoprotective activity in ICR mouse assessed as serum ALT levels at 240 umol/kg/day administered po for 2 months (reference value: 36.25 +/- 1.08 U/L). It is filed as functional.
The subject of data set [21] is Mus musculus. Briefly: Hepatoprotective activity in ICR mouse assessed as hepatocyte hyperplasia at 240 umol/kg/day administered po for 2 months by histopathological analysis. It is filed as functional, organism-based. In outline:
as §3

The test system of data set [22] is Mus musculus. Briefly: Antioxidant activity in ICR mouse assessed as serum MDA levels at 240 umol/kg/day administered po for 2 months (reference value: 6 +/- 0.20 microM). Format: functional. In outline:
as §2

The source made the active and inactive calls. The calls are words filed in the database; no cut-off is given here.

Take `CC(C)(Oc1ccc(Cl)cc1)C(=O)OCCc1ccc(O)c(O)c1`: the result (in data set [1]; in the data set on Mus musculus [10]; in [11]; with Mus musculus [15]; with Mus musculus [18]; in the data set on Mus musculus [21]) was Active. In addition, the Activity in the data set on Mus musculus [2] worked out at 30%; in the data set with Mus musculus [4], 1.48 g; with Mus musculus [5], 0.95 µM; in the data set on Mus musculus [6], 275.2 U/ml; in the data set on Mus musculus [7] it was 44.17 mg/g; in the data set on Mus musculus [8], 17.57 U. In addition, the Activity amounted to 22.87 µM in the data set with Mus musculus [9]; 33.4 g in the data set on Mus musculus [12]; 2.04 U/ml in the data set with Mus musculus [13]; 121.37 U/L in the data set on Mus musculus [14]; 4.85 µM in the data set on Mus musculus [16]; 33% with Mus musculus [17]. For the same compound, the Activity with Mus musculus [19] was determined as 29%; in the data set on Mus musculus [20] it was 39.75 U/L; in the data set on Mus musculus [22] it was 6.44 µM. In addition, in the data set with Mus musculus [3], the Ratio is reported as 4.1.

For `CCOC(=O)C(C)(C)Oc1ccc(Cl)cc1` [CLOFIBRATE], the outcome (in [1]; in the data set on Mus musculus [10]; in [11]; in the data set with Mus musculus [15]; with Mus musculus [18]; in the data set on Mus musculus [21]) was inactive. Further, the Activity with Mus musculus [2] is 24%; with Mus musculus [4] it was 1.77 g; in the data set with Mus musculus [5], 13.09 µM; in the data set with Mus musculus [6], 228.32 U/ml; in the data set on Mus musculus [7], 52.12 mg/g; in the data set with Mus musculus [8] it was 28.64 U. Also, the Activity in the data set with Mus musculus [9] was 11.6 µM; with Mus musculus [12] it was 33.8 g; in the data set with Mus musculus [13], 3.86 U/ml; with Mus musculus [14] it was 157.5 U/L; in the data set on Mus musculus [16], 6.24 µM; in the data set with Mus musculus [17], 23%. Further, the Activity with Mus musculus [19] is 14%; in the data set on Mus musculus [20], 63.13 U/L; with Mus musculus [22], 7.79 µM. For the same compound, the Ratio with Mus musculus [3] was 2.1.
